Results as given in ChEMBL document CHEMBL1142518, “Potential nicotinic acetylcholine receptor ligands from 2,4-methanoproline derivatives” (J Med Chem, 2008).
Active and inactive are the calls of the source. The calls are words filed in the database; no cut-off is given here.

Columns and labels:
[1] = biological target: Neuronal acetylcholine receptor; alpha4/beta2 (Homo sapiens) (UniProt P17787+P43681); assay: Binding affinity to human nAChR-alpha-4-beta-2 in HEK293 cells; type: cell-based
Outline: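 Cloned human α4β2 nAChR in HEK-293 cell membranes, tested by SPA radioligand binding. Used [3H]epibatidine 1 nM, WGA-coated PVT beads 1 mg/well and 30 µg membrane protein/well, in Tris-HCl buffer (50 mM, 150 mM NaCl, 5 mM KCl, pH 7.4). Nonspecific binding defined with 10 µM epibatidine. Incubated 2-4 h at room temperature and read by scintillation counting. 4-parameter logistic IC50 converted to Ki by Cheng-Prusoff.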

[2] = biological target: Neuronal acetylcholine receptor; alpha3/beta4 (Homo sapiens) (UniProt P30926+P32297); assay: Binding affinity to human nAChR-alpha-3-beta-4 in HEK293 cells; type: cell-based
Outline: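 Scintillation proximity assay on membranes from HEK-293 cells expressing cloned human α3β4 nAChR. [3H]epibatidine 2 nM, WGA-coated PVT beads 1.5 mg/well, 30 µg membrane protein/well, in 50 mM Tris-HCl, 150 mM NaCl, 5 mM KCl, pH 7.4. Nonspecific binding defined with 10 µM epibatidine. Equilibrated 2-4 h at room temperature, then scintillation counted. IC50 from 4-parameter logistic fit, converted to Ki by Cheng-Prusoff.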

Row | Compound | Activity [1] | Activity [2]
1 | c1cncc(OCC23CC(CN2)C3)c1 | inactive | inactive
2 | c1ccc(OCC23CC(CN2)C3)cc1 | inactive | inactive
3 | Cc1cc(CCC23CC(CN2)C3)on1 | inactive | inactive
4 | Cc1cc(/C=C/C23CC(CN2)C3)on1 | inactive | inactive
5 | Clc1ccc(OCC23CC(CN2)C3)cn1 | inactive | inactive
6 | Cc1cc(C23CC(CN2)C3)on1 | inactive | inactive
